Compound activity deposited in PubChem BioAssay by several laboratories.
A selection: hits, their analogues and other compounds. The true share with any hit is near 2.5%.
NR2E3 ag-1 – NR2E3 (human) agonism; AID 2300; 0.12% of 320,000 active; inhibition of corepressor binding, % at 4.78 µM; GST-NR2E3/biotin-RetCOR TR-FRET, 1536-well;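 active = percent inhibition above the cutoff of mean plus 3 SD of all tested compounds, set per screening campaign, cut at about 20% in these data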;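 note: 0% = DMSO wells and 100% = biotin wells as full block of FRET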
Target sequence (Q9Y5X4 whole entry, looked up): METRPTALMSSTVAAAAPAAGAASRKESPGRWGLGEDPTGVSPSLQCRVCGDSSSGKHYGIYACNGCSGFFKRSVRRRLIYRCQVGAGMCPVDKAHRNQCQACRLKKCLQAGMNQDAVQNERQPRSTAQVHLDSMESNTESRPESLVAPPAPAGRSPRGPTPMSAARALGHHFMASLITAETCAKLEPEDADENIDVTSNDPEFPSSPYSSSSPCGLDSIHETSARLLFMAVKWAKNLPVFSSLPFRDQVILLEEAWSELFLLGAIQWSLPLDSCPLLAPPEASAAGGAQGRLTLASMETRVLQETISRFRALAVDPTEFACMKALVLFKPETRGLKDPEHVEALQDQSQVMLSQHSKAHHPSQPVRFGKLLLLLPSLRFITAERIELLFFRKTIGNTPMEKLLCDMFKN
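System: GST-tagged NR2E3 plus biotinylated RetCOR corepressor; Amount: 1.35 nM GST-tagged NR2E3 final; Dosing: single nominal compound dose of 4.8 µM; Schedule: 5 h incubation at 4 °C; Technique: TR-FRET with europium anti-GST and streptavidin-D2, 340 nm excitation; Controls: biotin wells as high control, 0.6% DMSO wells as low control.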
ADAM10 inh – inhibitors of human ADAM10 | O14672 | recombinant ADAM10, EDANS/DABCYL FRET peptide cleavage, 3 h | 0.62% of 370,000 active | inhibition, % at 7 µM;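 active = inhibition above a per-campaign cutoff equal to the mean of compounds falling between control-based bounds plus 3 SD, cut at about 20% in these data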;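 note: 0% = DMSO wells while the 100% control is not disclosed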
GASC-1 inh – inhibitors of human GASC-1 (JMJD2C) demethylase. inhibition, % at 2.35 µM. Q9H3R0. 0.069% of 330,000 active. GST-JMJD2C(1-420) H3K9me3 demethylation, DELFIA europium;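 active = more than half of a compound's replicate wells show inhibition beyond 50%, single wells judged on their own value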;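 note: signal counts dimethyl H3K9 product captured on neutravidin plate; 0% = median of DMSO wells and 100% = 0.3 times that DMSO median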
proKLK7 act – activators of human kallikrein-7 zymogen; P49862; purified proKLK7, EDANS-DABCYL substrate fluorescence; 100% is mature enzyme control, 0% vehicle; activation, % at 7 µM; 0.9% of 370,000 active; AID 652039;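 active = activation above the mean of all tested compounds plus 3 SD, computed per campaign excluding outliers beyond control limits, cut at about 13% in these data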
Target sequence (P49862 whole entry, looked up): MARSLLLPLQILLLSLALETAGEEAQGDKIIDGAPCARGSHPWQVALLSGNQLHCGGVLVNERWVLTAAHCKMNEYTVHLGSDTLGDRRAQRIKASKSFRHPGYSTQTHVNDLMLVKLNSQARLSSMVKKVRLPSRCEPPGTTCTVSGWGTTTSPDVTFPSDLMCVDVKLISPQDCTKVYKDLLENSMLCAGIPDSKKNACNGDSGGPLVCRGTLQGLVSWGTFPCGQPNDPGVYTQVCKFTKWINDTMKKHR
ADAM17 inh – inhibitors of human ADAM17; recombinant ADAM17, EDANS/DABCYL FRET peptide cleavage; P78536; inhibition, % at 6.95 µM; 0.83% of 370,000 active;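 active = inhibition above the mean of compounds lying between control limits plus 3 SD, set per campaign, cut at about 8.5% in these data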;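 note: 0% = DMSO-only wells as the low control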
NR2E3 ag-2 – activates human NR2E3 receptor; AID 602229; 0.35% of 360,000 active; CHO-S Gal4-NCOR/VP16-NR2E3 two-hybrid, luciferase; Q9Y5X4; inhibition of corepressor binding, % at 3.98 µM;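 active = inhibition above the mean of all tested compounds plus 3 SD, cut at about 70% in these data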;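 note: 0% = DMSO with NR2E3 transfected cells and 100% = cells lacking NR2E3 construct; higher means lower luciferase signal from less NR2E3 corepressor binding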
KLK7 act conf – proKLK7 activation, confirmation. shares compounds with proKLK7 act. purified proKLK7, EDANS-DABCYL substrate fluorescence; scaled: vehicle 0, mature enzyme 100. activation, % at 7 µM. 68% of 3,200 active;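 active = activation, as change over the incubation, above the mean of all tested compounds plus 3 SD, cut at about 13% in these data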
EDANS-DABCYL int – optically interferes with EDANS-DABCYL signal, flagging KLK7 hits; shares compounds with proKLK7 act; EDANS-DABCYL substrate fluorescence interference, no enzyme, 4 h; solvent 0%, active enzyme control 100%; activation, % at 7 µM; 80% of 3,200 active;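 active = activation above the all-compound mean plus 3 SD, ignoring values outside control-based bounds, cut at about 4.8% in these data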;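 note: value is the 4 h activation minus the activation read at time zero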
K7 EDANS ctr – counter-screen for kallikrein-7 activators: EDANS-DABCYL interference, dose response; 20% of 250 active; EC50, µM; shares compounds with proKLK7 act; EDANS-DABCYL peptide fluorescence interference, no enzyme;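 active = compounds that raise the fluorescence signal in this interference counterscreen, with EC50 at or below 10 µM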;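 note: intact quenched peptide substrate alone read at 355 nm excitation and 520 nm emission; signal is fluorescence gain from T0 to T4 after four hours at room temperature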
Numbers without * were called inactive; i = inactive; ? = inconclusive; . = no result shown.

SMILES	NR2E3 ag-1	ADAM10 inh	GASC-1 inh	proKLK7 act	ADAM17 inh	NR2E3 ag-2	KLK7 act conf	EDANS-DABCYL int	others
O=C(Nc1cccc(-c2nc3ccccc3[nH]2)c1)c1cccc(NC(=O)c2ccco2)c1	1.7	-234.6	12.7	33.9*	-102.2	-32.6	1.1	2.1
Cn1c(C(=O)NCC2CCCO2)cc2c(=O)n3ccccc3nc21 (stereo unspecified)	1.9	i	19.7	59.4*	i	25.7	67.6*	73.5*
CCCNC(=S)Nc1cccc(C(F)(F)F)c1	1.5	5.2	-20.5	-0.3	-1.4	-4.7	.	.
CCOC(=O)N1CCC(NC(=O)c2ccc3c(c2)N(Cc2ccc(C)cc2)CCS3)CC1	1.7	-252.8	i	-12.4	-49.2	-3.8	.	.
O=C1CCCN1c1ccc(S(=O)(=O)N2CCCCC2)cc1[N+](=O)[O-]	-0.6	-2.3	-20.3	0.1	-2.6	6.1	.	.
CC(C)CC(=O)Nc1ccc(-c2cn3cccnc3n2)cc1	3.5	i	3.4	70.4*	i	-51.2	66.4*	68.3*
CC(C)(C)C(=O)/C(=C/c1ccncc1)n1cncn1	3.0	-3.7	8.2	0.8	-4.1	0.6	.	.
CC1(C)CC2CC(C)(CN2S(=O)(=O)c2ccc(C(=O)Nc3cc(S(=O)(=O)N4CCOCC4)ccc3Cl)cc2)C1 (stereo unspecified)	-2.9	0.8	9.0	0.3	2.1	0.1	.	.
Cc1ccc(-n2c(SCC(=O)N3CCCC3)nc3c(c2=O)SCC3)cc1	-0.6	.	-16.4	.	.	.	.	.
O=C(Nc1ccc(N2C(=O)CC3(CCCCC3)C2=O)c(Cl)c1)c1ccccn1	.	-2.7	.	.	-3.3	.	.	.
CN(Cc1ccccc1)C(=O)c1cccc(NC(=O)Cc2ccc(NC(=O)C3CCN(C(=O)c4ccccc4)CC3)cc2)c1	.	-7.7	.	0.2	-1.9	-6.7	.	.
Nc1ccc2nc(-c3ccccc3)[nH]c2c1	-5.3	i	-38.1	77.4*	i	-83.1	61.2*	75.6*
COc1cccc(N2CC(=O)N(NC(=O)c3sc4nc(C)cc(C)c4c3N)CC2=O)c1	-1.5	i	5.2	56.3*	-282.2	-16.6	15.9*	21.6*
CCN(CC)c1ccc(Nc2cc3n(c(=O)n2)CCc2cc(OC)c(OC)cc2-3)cc1	-4.1	-121.9	31.8	21.4*	-55.9	31.1	71.8*	74.5*
CCOc1ccc(/C=C/C(=O)Nc2ccc(C(N)=O)cc2)cc1OC	-1.8	-57.4	1.7	42.5*	-19.1	-1.7	85.0*	94.2*
CCCCn1c(N)c(N(CCOC)C(=O)C2CCN(C(=O)c3ccc(F)cc3)CC2)c(=O)[nH]c1=O	-0.2	-3.4	?	-0.5	-4.4	-5.2	.	.
CCC(NC(=O)CCc1c(C)c2cc3c(C)c(C)oc3cc2oc1=O)C(=O)N[C@@H](Cc1ccccc1)C(=O)O (stereo partly specified)	0.3	-298.6	?	14.0*	-72.4	-9.8	13.3*	8.7*	K7 EDANS ctr=>69.5
CC(=O)Nc1ccc(S(=O)(=O)Nc2cccc(-c3cn4cccnc4n3)c2)cc1	2.2	i	-3.3	42.8*	-285.6	-41.3	7.2	7.8*
COc1ccc(C2c3[nH]c4ccccc4c3CCN2CCCn2cccn2)c(C)c1C (stereo unspecified)	8.8	-227.0	-18.2	26.6*	-80.5	-37.8	18.8*	19.9*
CCCC(=O)Nc1cccc(-c2cn3cccnc3n2)c1	3.1	i	-26.2	30.2*	i	2.0	42.2*	45.1*
Cc1csc2c(=O)n(CCO)c(=O)[nH]c12	2.6	-8.3	-11.8	0.2	-1.1	4.5	.	.
COc1ccc([N+](=O)[O-])cc1NCc1cccnc1	-0.8	-9.8	-22.6	-0.5	-2.7	-7.7	.	.
COc1cccc(C2C(C(N)=O)=C(C)Nc3nc(CCCO)nn32)c1 (stereo unspecified)	-0.1	2.8	2.7	-0.4	-6.0	5.0	.	.
CCCCCn1c(=NC(=O)c2ccco2)c(C(=O)OCC)cc2c(=O)n3ccccc3nc21	0.3	i	5.8	23.7*	i	-24.5	32.6*	38.0*
CCN(CC)CCCNc1ccc2ncn3c4ccc(O)cc4c(=O)c1c23	.	-24.8	.	71.0*	-8.4	34.1	8.8	28.4*
SMILES	NR2E3 ag-1	ADAM10 inh	GASC-1 inh	proKLK7 act	ADAM17 inh	NR2E3 ag-2	KLK7 act conf	EDANS-DABCYL int	others
O=C(Oc1ccc2ccc(=O)oc2c1)c1cccs1	-0.1	i	-7.6	580.8*	i	-8.2	788.9*	771.1*
N=c1c(C(=O)NC2CCCCC2)cc2c(=O)n3ccccc3nc2n1CC1CCCO1 (stereo unspecified)	5.3	i	-1.7	53.0*	i	-27.9	8.4	20.9*
F[B-](F)(F)c1cncc2ccccc12	.	-6.2	.	0.0	-2.4	8.8	.	.
Cc1cc(=O)oc2c3c(cc(OCC(=O)N4CCC(C(=O)O)CC4)c12)OC(C)(C)CC3	3.3	i	6.0	47.5*	i	-28.9	64.6*	60.8*
CCN(CC)CCN1C(=O)C(=O)/C(=C(/O)c2ccncc2)C1c1ccccc1F (stereo unspecified)	-4.3	1.7	1.2	-0.8	-3.1	-2.6	.	.
CCn1c(COc2ccc(Cl)cc2)nnc1SCC(=O)Nc1ccccc1-c1ccccc1	.	15.1	.	0.1	8.5	.	.	.
Cc1cnc(CNC(=O)c2ccc3sc([C@H]4C[C@H](O)[C@@H](CO)O4)nc3c2)cn1	.	3.9	.	-0.7	8.4	-5.9	.	.
Cc1ccc(C2C=C(c3ccccc3)Nc3nc(N4C(=O)CCC4=O)nn32)cc1 (stereo unspecified)	.	-174.6	.	90.8*	-62.1	-13.0	-53.1	-89.5
COCCNC(=O)C1CCCN(Cc2ccccc2-c2ccccc2)CC1 (stereo unspecified)	.	.	.	.	.	-57.4	.	.
Cc1ccc(-c2nnc(SCC(=O)NNC(=S)Nc3ccccc3)n2C2CCCCC2)cc1	.	3.7	.	0.4	-0.2	.	.	.
Cc1nn(Cc2ccc(C(=O)NN)cc2)c(C)c1Cl	0.1	8.4	2.1	0.3	2.8	-3.2	.	.
Cc1ccc[n+](C2C(c3ccc([N+](=O)[O-])cc3)C(C#N)=C([S-])NC2(O)C2CC2)c1 (stereo unspecified)	2.8	6.1	6.2	-0.1	1.3	14.6	.	.
Nc1[nH]n2c(=O)cc(-c3ccccc3)nc2c1N=Nc1ccc2c(c1)OCO2	2.3	.	-1.6	.	.	.	.	.
COc1ccc(NC(=O)c2ccc(COCC(F)(F)F)cc2)cc1OC	3.0	3.4	1.1	0.3	-1.0	17.4	.	.
